# How the values were obtained:
# [1] = test system: Human immunodeficiency virus 1; test: Antiviral activity against Human immunodeficiency virus 1 3B infected in human CEM cells assessed as inhibition of virus-induced giant cell formation after 4 to 5 days by microscopic analysis; format: functional, organism-based, CCRF-CEM
# Outline: (§1)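 CEM cells (~3×10^5/mL) were infected with 100 CCID50/mL HIV-1 IIIB or HIV-2 ROD with compound dilutions. After 4–5 days at 37°C, syncytium formation was scored microscopically. EC50 is the concentration inhibiting giant cell formation by 50%.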
# Human alphaherpesvirus 2 = test: Antiviral activity against Herpes simplex virus G infected in HEL cells assessed as inhibition of virus-induced cytopathicity; format: functional, organism-based, strain G
# Outline: (§2)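 Confluent HEL cell cultures were inoculated with 100 CCID50 of virus in the presence of varying compound concentrations. Cytopathicity or plaque formation was scored once untreated infected controls reached completion. EC50 is the concentration inhibiting virus-induced cytopathicity by 50%.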
# CCRF-CEM [2] = test: Cytostatic activity against human CEM cells after 72 hrs by coulter counting analysis; format: functional, cell-based
# Outline: (§3)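 (5-7.5)×10^4 cells/well were incubated with compound at 37°C, for 48 h (L1210) or 72 h (CEM, HeLa), then counted by Coulter counter. IC50 is the concentration inhibiting proliferation by 50%.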
# Human alphaherpesvirus 1 [3] = test: Antiviral activity against thymidine kinase-deficient acyclovir-resistant Herpes simplex virus KOS infected in HEL cells assessed as inhibition of virus-induced cytopathicity; format: functional, organism-based; conditions: Human alphaherpesvirus 1, KOS; outline: as §2
# Human alphaherpesvirus 1 [4] = test: Antiviral activity against Herpes simplex virus KOS infected in HEL cells assessed as inhibition of virus-induced cytopathicity; format: functional, organism-based; outline: as §2
# [5] = test system: Human immunodeficiency virus 2; test: Antiviral activity against Human immunodeficiency virus type 2 ROD infected in human CEM cells assessed as inhibition of virus-induced giant cell formation after 4 to 5 days by microscopic analysis; format: functional, organism-based, ISOLATE ROD, CCRF-CEM; outline: as §1
# [6] = Antiproliferative activity against human C33A cells after 72 hrs by flow cytometric analysis; format: cell-based, C-33-A
# Outline: (§4)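 SiHa (HPV16+), HeLa (HPV18+) and C33A (HPV-) cervical carcinoma lines grown in DMEM with 10% FBS at 37°C, 5% CO2. Seeded 4×10^3 cells/well and left to adhere 24 h. Treated in triplicate with 1, 10 and 100 μM of compound formulated in ~1% DMSO/PBS pH 7.4.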
# L1210 = test: Cytostatic activity against mouse L1210 cells after 48 hrs by coulter counting analysis; format: functional, cell-based; outline: as §3
# [7] = Cytotoxicity against HEL cells assessed as change in cellular morphology by microscopic analysis; format: cell-based; conditions: human, read-out: MIC
# Outline: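 Uninfected HEL monolayers were exposed to compound. Minimal cytotoxic concentration is the concentration causing microscopically visible alteration of cell morphology.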
# [8] = (§5) Cytotoxicity against human CEM cells; format: cell-based, CCRF-CEM; conditions: CEM (CCRF-CEM) cells
# HeLa [9] = test: Cytostatic activity against human HeLa cells after 72 hrs by coulter counting analysis; format: functional, cell-based; outline: as §3
# Vaccinia virus = test: Antiviral activity against Vaccinia virus Lederle infected in HEL cells assessed as inhibition of virus-induced cytopathicity; format: functional, organism-based; conditions: Orthopoxvirus vaccinia; outline: as §2
# HeLa [10] = test: Antiproliferative activity against human HeLa cells infected with HPV-18 after 72 hrs by flow cytometric analysis; format: functional, cell-based; outline: as §4
# SiHa [11] = test: Antiproliferative activity against human SiHa cells infected with HPV-16 after 72 hrs by flow cytometric analysis; format: functional, cell-based; outline: as §4
# SiHa [12] = test: Antiproliferative activity against human SiHa cells infected with HPV-16 after 96 hrs by trypan blue staining-based Neubauer haemocytometric analysis; format: functional, cell-based
# Outline: (§6)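 SiHa and HPV16+ M08 vulval keratinocytes (VIN3 biopsy-derived) were seeded at 4×10^3 cells/well; human epidermal keratinocytes (EpiLife medium) at 3.5×10^4 cells/well. All adhered 24 h, then were exposed to 0.1 and 1 μM compound in replicate for 96 h at 37°C. Cells were trypsinised, resuspended in PBS and counted in 0.4% trypan blue on a haemocytometer.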
# [13] = Antiproliferative activity against human epidermal keratinocytes after 96 hrs by trypan blue staining-based Neubauer haemocytometric analysis; format: cell-based; conditions: Keratinocyte; outline: as §6
# [14] = Antiproliferative activity against human M08 cells infected with HPV-16 after 96 hrs by trypan blue staining-based Neubauer haemocytometric analysis; format: functional, cell-based; conditions: M08, 96 h; outline: as §6
# CCRF-CEM [15] = test: as §5; format: cell-based; conditions: ccrf-cem
# [16] = Prodrug activation assessed as carboxypeptidase Y (unknown origin)-mediated aminoacyl phosphonamidate ester formation at 3 mg at 25 degC up to 12 hrs by [31P]-NMR analysis
# Outline: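 Compound (3.0 mg) in acetone-d6 plus Trizma buffer pH 7.6 was recorded by 31P NMR at 25°C as control. Carboxypeptidase Y (0.1 mg in Trizma) was then added, and spectra were taken every 7 min over 12 h at 25°C.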
# [17] = test system: Human immunodeficiency virus 1; test: microbe, parasite or virus in culture; conditions: Human immunodeficiency virus 1, 3B, MT2
# [18] = Cytotoxicity against human MT2 cells
# [19] = Human alphaherpesvirus 2, strain G, HEL
# [20] = Human alphaherpesvirus 1, KOS, HEL
# [21] = Human immunodeficiency virus 2, ISOLATE ROD, CCRF-CEM
# [22] = Human immunodeficiency virus 1, 3B, CCRF-CEM
SMILES,EC50 (Human alphaherpesvirus 2; [19]) [nM],"IC50 (CCRF-CEM [2]; Homo sapiens, CCRF-CEM, 72 h) [nM]",EC50 (Human alphaherpesvirus 1 [3]) [nM],EC50 (Human alphaherpesvirus 1 [4]; [20]) [nM],"EC50 [5, 21] [nM]","IC50 ([6]; Homo sapiens, C-33-A, 72 h) [µM]",MCC [7] [µM],CC50 [8] [nM],"IC50 (HeLa [9]; Homo sapiens, HeLa, 72 h) [µM]",EC50 (Vaccinia virus) [µM],"EC50 [1, 22] [nM]","IC50 (L1210; Mus musculus, L1210, 48 h) [nM]",other results
C[C@H](Cn1cnc2c(N)ncnc21)OCP(=O)(N[C@@H](C)C(=O)OCC(C)(C)C)Oc1cccc2ccccc12 (stereo in doubt; 15),700,6900,2000,1500,7,7.6,> 100,6900,17,4,–,–,EC50 ([1]; ccrf-cem): 9 nM; IC50 (L1210; l1210): 5600 nM; IC50 (HeLa [10]; hela): 530 nM
C[C@H](NP(=O)(COCCn1cnc2c(N)ncnc21)N[C@@H](C)C(=O)OCC(C)(C)C)C(=O)OCC(C)(C)C,200,200,300,300,19,0.84,> 100,200,1.6,2.7,24,240,"IC50 (SiHa [11]): 660 nM; IC50 (SiHa [12]): 830 nM; IC50 [13]: 300 nM; IC50 [14]: 820 nM; IC50 (HeLa [10]; Homo sapiens, HeLa, 72 h): 600 nM"
C[C@H](Cn1cnc2c(N)ncnc21)OCP(=O)(O)O [TENOFOVIR ANHYDROUS],122000,6900,151000,105000,3700,–,> 100,> 500000,17,> 100,3900,11000,–
C[C@H](NP(=O)(COCCn1cnc2c(N)ncnc21)N[C@@H](C)C(=O)OCc1ccccc1)C(=O)OCc1ccccc1,250,140,600,700,25,–,> 100,140,0.67,5,40,210,–
C[C@H](NP(=O)(COCCn1cnc2c(N)ncnc21)Oc1cccc2ccccc12)C(=O)OCc1ccccc1 (stereo not given in full),8,120,700,20,50,–,> 100,120,1.6,9.5,30,41,–
C[C@H](Cn1cnc2c(N)ncnc21)OCP(=O)(N[C@@H](C)C(=O)OCC(C)(C)C)Oc1ccccc1 (stereo not given in full),700,2300,1000,1300,12,–,> 100,2300,8,8,18,4000,–
C[C@H](Cn1cnc2c(N)ncnc21)OCP(=O)(N[C@@H](C)C(=O)OCC(C)(C)C)N[C@@H](C)C(=O)OCC(C)(C)C,700,1200,2000,1500,2,0.7,> 100,1200,4,6,4,1500,"IC50 (SiHa [11]): 730 nM; IC50 (HeLa [10]; Homo sapiens, HeLa, 72 h): 540 nM"
C[C@H](Cn1cnc2c(N)ncnc21)OCP(=O)(N[C@@H](C)C(=O)OCC(C)(C)C)Oc1cccc2ccccc12 (mixture of isomers),–,–,–,–,–,–,–,–,–,–,–,–,IC50 (SiHa [11]): 7800 nM; EC50 ([1]; ccrf-cem): 3 nM; EC50 (Human alphaherpesvirus 2; hel): 800 nM; IC50 (CCRF-CEM [2]; ccrf-cem): 3900 nM; EC50 (Human alphaherpesvirus 1 [4]; hel): 2000 nM; EC50 ([5]; ccrf-cem): 4 nM; IC50 ([6]; c-33-a): 6 µM; IC50 (L1210; l1210): 2200 nM; CC50 (CCRF-CEM [15]): 3.9 µM; IC50 (HeLa [9]; hela): 12 µM; IC50 (HeLa [10]; hela): 6200 nM
C[C@H](Cn1cnc2c(N)ncnc21)OCP(=O)(N[C@@H](C)C(=O)OCc1ccccc1)Oc1cccc2ccccc12 (stereo not given in full),700,4400,800,1300,11,–,> 100,4400,11,5.5,19,3700,–
C[C@H](NP(=O)(COCCn1cnc2c(N)ncnc21)Oc1cccc2c1CCCC2)C(=O)OCC(C)(C)C (stereo not given in full),50,19,120,130,7,–,> 100,19,0.45,1.3,17,26,Drug metabolism [16]: metabolite_detected
C[C@H](NP(=O)(COCCn1cnc2c(N)ncnc21)Oc1cccc2ccccc12)C(=O)OCC(C)(C)C (stereo not given in full),100,45,200,250,19,0.54,> 100,45,0.92,1.6,32,68,"IC50 (SiHa [11]): 600 nM; IC50 (SiHa [12]): 90 nM; IC50 [13]: 76 nM; IC50 [14]: 48 nM; IC50 (HeLa [10]; Homo sapiens, HeLa, 72 h): 500 nM"
Nc1ncnc2c1ncn2CCOCP(=O)(O)O [ADEFOVIR],6300,24000,7000,4700,8200,7.8,> 100,≥ 50000,181,–,8400,3000,–
CC(C)OC(=O)[C@H](C)N[P@](=O)(CO[C@H](C)Cn1cnc2c(N)ncnc21)Oc1ccccc1 [TENOFOVIR ALAFENAMIDE],–,–,–,–,–,–,–,–,–,–,–,–,EC50 [17]: 5 nM; CC50 [18]: 40 µM
C[C@H](Cn1cnc2c(N)ncnc21)OCP(=O)(N[C@@H](C)C(=O)OCC(C)(C)C)Oc1cccc2c1CCCC2 (stereo not given in full),1400,2000,5500,1400,9,–,> 100,2000,5.3,10.5,11,1300,–
C[C@H](NP(=O)(COCCn1cnc2c(N)ncnc21)Oc1ccccc1)C(=O)OCC(C)(C)C (stereo not given in full),150,400,550,600,44,–,> 100,400,2.2,3.7,56,150,–
C[C@H](Cn1cnc2c(N)ncnc21)OCP(=O)(N[C@@H](C)C(=O)OCc1ccccc1)N[C@@H](C)C(=O)OCc1ccccc1,3000,> 500000,7000,10000,14,–,> 100,6900,> 500,20,30,120000,–

# — ChEMBL document CHEMBL3232902, “PMPA and PMEA prodrugs for the treatment of HIV infections and human papillomavirus (HPV) associated neoplasia and cancer” (Eur J Med Chem, 2014)
